Results of several laboratories.
Protocols differ between the studies behind these lines.
Target: Serine/threonine-protein kinase PLK3 (PLK3, Homo sapiens, UniProt Q9H4B4)

SMILES	assay	conditions	endpoint	result
N#CC1(c2ccccn2)CCN(Cc2cc(C(=O)O)c(=O)n3ccccc23)CC1	cell-free assay, competition with immobilised ligand	1 µM	remaining binding	85%
COc1cc(Nc2ncc(F)c(Nc3ccc4c(n3)NC(=O)C(C)(C)O4)n2)cc(OC)c1OC	binding	10 µM	inhibition	100%
COc1ncccc1-c1cnn2ccc(N3CCN(C(=O)OC(C)C)CC3)nc12	binding, competition with immobilised ligand	1 µM	remaining binding	100%
Cn1cncc1[C@@](O)(COc1ccc(C#N)cc1-c1ccc(OC(F)(F)F)cc1)c1ccc(C#N)cc1	cell-free assay, competition with immobilised ligand	1 µM	remaining binding	88%
Cn1cc(-c2cccc(N3CCc4c(sc5c4CC(C)(C)C5)C3=O)c2CO)cc(Nc2ccncn2)c1=O	enzyme activity, inhibitor	1 µM	inhibition	-15%
Nc1ncc(-c2nc(N3CCOCC3)nc(N3CCOCC3)n2)c(C(F)F)n1	binding, competition with immobilised ligand	10 µM	remaining binding	83%
CC(C)(C)c1cc(C=C(C#N)C#N)cc(Br)c1O	enzyme activity, inhibitor	0.5 µM	remaining activity	94.6%
Cn1cc(-c2cc(F)cc(N3CCn4c(cc5c4CCCC5)C3=O)c2CO)cc(Nc2ccc(N3CCN(C4COC4)CC3)cn2)c1=O	enzyme activity, inhibitor	0.1 µM	inhibition	10%
Cc1nn(C)cc1-c1nc2c(N3CCN(Cc4ccc(Cl)cc4)CC3)c(Cl)cnc2[nH]1	binding, competition with immobilised ligand	1 µM	remaining binding	88%
O=c1[nH]c2ccccc2n1C1CCN(Cc2ccc(-c3[nH]c4cc5ncnc5cc4nc3-c3ccccc3)cc2)CC1	cell-free assay	0.5 µM	remaining signal	99.1%
